Laboratory results taken from ChEMBL document CHEMBL4765392, “Development of coumarine derivatives as potent anti-filovirus entry inhibitors targeting viral glycoprotein” (Eur J Med Chem, 2020).

Tests used:
[1] = Inhibition of envelope glycoprotein in HIV pseudotyped Zaire Ebolavirus infected in human A549 cells assessed as reduction in virus entry measured after 48 hrs by luciferase reporter gene assay; format: cell-based; details: A549, 48 h
Outline: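 A549 cells (5000/well, seeded 24 h prior) incubated 48 h with 3-fold serial compound dilutions premixed with HIV-backbone luciferase pseudovirions bearing EBOV GP. Entry quantified by luciferase signal, normalized to virus-alone cells. IC50 from logistic regression of dose-response curves.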

[2] = Cytotoxicity against human A549 cells assessed as reduction in cell viability by Celltiter-Glo assay; format: cell-based
Outline: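 Low-passage A549 cells seeded at 5000/well 24 h ahead, then exposed for 48 h to 3-fold serial compound dilutions in fresh media without virus. Viability read by CellTiter-Glo luminescence and normalized to medium-only cells. CC50 from logistic regression fit of dose-response curves.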

[3] = tested on: envelope glycoprotein of Zaire Ebolavirus; assay: Selectivity index, ratio of CC50 for human A549 cells to IC50 for inhibition of envelope glycoprotein in HIV pseudotyped Zaire Ebolavirus infected in human A549 cells assessed as reduction in virus entry; format: toxicity, cell-based; details: read-out: Ratio CC50/IC50
Outline: (§1)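 IC50 wells also got HIV luciferase pseudovirions bearing MARV GP or EBOV GP, read by luciferase. CC50 wells got fresh media, read by CellTiter-Glo. Both values come from logistic dose-response fits, and the index is CC50 divided by IC50.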

[4] = tested on: envelope glycoprotein of Marburgvirus; assay: Selectivity index, ratio of CC50 for human A549 cells to IC50 for inhibition of envelope glycoprotein in HIV pseudotyped Marburgvirus infected in human A549 cells assessed as reduction in virus entry; format: toxicity, cell-based; details: read-out: Ratio CC50/IC50; outline: as §1

**Q.** Which IC50 [1] does the source give for `Cc1c(Cc2ccc(C(F)(F)F)cc2)c(=O)oc2cc(OCC(O)CN3CCC(C(N)=O)CC3)ccc12` (configuration not stated) here?
**A.** 1.1 µM

**Q.** And the CC50 [2]?
**A.** 89.3 µM

**Q.** And the selectivity ratio [3]?
**A.** 78.8

**Q.** What about the selectivity ratio [4] of the same compound?
**A.** 83.7

**Q.** For `COc1ccccc1-c1ccc(Cc2c(C)c3ccc(OCC(O)CN4CCC(C(N)=O)CC4)cc3oc2=O)cc1` (configuration not stated), which IC50 [1] is on record?
**A.** 1.5 µM

**Q.** And the CC50 [2]?
**A.** 91.6 µM

**Q.** And the selectivity ratio [4]?
**A.** 30

**Q.** For `Cc1noc(C)c1-c1ccc(Cc2c(C)c3ccc(OCC(O)CN4CCC(C(N)=O)CC4)cc3oc2=O)cc1` (configuration not stated), which IC50 [1] is on record?
**A.** 5.2 µM

**Q.** And the CC50 [2]?
**A.** 36.9 µM

**Q.** What about the selectivity ratio [3] of the same compound?
**A.** 7.1

**Q.** What about the selectivity ratio [4] of the same compound?
**A.** 11.4

**Q.** Which IC50 [1] does the source give for `Cc1c(Cc2ccc(-c3ccc(C(F)(F)F)cc3)cc2)c(=O)oc2cc(OCC(O)CN3CCC(C(N)=O)CC3)ccc12` (configuration not stated) here?
**A.** 1.2 µM

**Q.** And the CC50 [2]?
**A.** > 100 µM

**Q.** And the selectivity ratio [3]?
**A.** > 85.7

**Q.** What about the selectivity ratio [4] of the same compound?
**A.** 76.9

**Q.** Which results are given for `Cc1c(Cc2ccccc2)c(=O)oc2cc(OCC(O)CNCCc3ccncc3)ccc12` (configuration not stated)?
**A.** IC50 [1]: 0.9 µM; CC50 [2]: > 100 µM; selectivity ratio [3]: > 111; selectivity ratio [4]: 36.6

**Q.** Which results are given for `Cc1c(Cc2cccc3ccccc23)c(=O)oc2cc(OCC(O)CN3CCC(C(N)=O)CC3)ccc12` (configuration not stated)?
**A.** IC50 [1]: 1.5 µM; CC50 [2]: 42.4 µM; selectivity ratio [3]: 28.5; selectivity ratio [4]: 36.6

**Q.** Which results are given for `Cc1c(Cc2ccccc2)c(=O)oc2cc(OCC(O)CNc3ccccc3)ccc12` (configuration not stated)?
**A.** IC50 [1]: > 100 µM; CC50 [2]: > 100 µM; selectivity ratio [4]: 1

**Q.** With `Cc1c(Cc2cccc(F)c2)c(=O)oc2cc(OCC(O)CN3CCC(C(N)=O)CC3)ccc12` (configuration not stated) as the compound, how does the IC50 [1] read?
**A.** 1.6 µM

**Q.** And the CC50 [2]?
**A.** 53.3 µM

**Q.** And the selectivity ratio [3]?
**A.** 34

**Q.** And the selectivity ratio [4]?
**A.** 22.5

**Q.** Which results are given for `Cc1c(Cc2ccc(OC(F)(F)F)cc2)c(=O)oc2cc(OCC(O)CN3CCC(C(N)=O)CC3)ccc12` (configuration not stated)?
**A.** IC50 [1]: 0.5 µM; CC50 [2]: 68.2 µM; selectivity ratio [3]: 136; selectivity ratio [4]: 56.8

**Q.** Which results are given for `Cc1c(Cc2ccc(-c3ccc(C#N)c(F)c3)cc2)c(=O)oc2cc(OCC(O)CN3CCC(C(N)=O)CC3)ccc12` (configuration not stated)?
**A.** IC50 [1]: 3.5 µM; CC50 [2]: 29.1 µM; selectivity ratio [3]: 8.2; selectivity ratio [4]: 12.8

**Q.** Which IC50 [1] does the source give for `Cc1c(Cc2ccc(-c3ccccc3)cc2)c(=O)oc2cc(OCC(O)CN3CCC(C(N)=O)CC3)ccc12` (configuration not stated) here?
**A.** 0.7 µM

**Q.** And the CC50 [2]?
**A.** > 100 µM

**Q.** What about the selectivity ratio [3] of the same compound?
**A.** > 143

**Q.** What about the selectivity ratio [4] of the same compound?
**A.** 111

**Q.** For `Cc1c(Cc2ccccc2)c(=O)oc2cc(OCC(O)CNc3cc([N+](=O)[O-])ccc3O)ccc12` (configuration not stated), which IC50 [1] is on record?
**A.** 81.3 µM

**Q.** And the CC50 [2]?
**A.** > 100 µM

**Q.** What about the selectivity ratio [3] of the same compound?
**A.** 12

**Q.** What about the selectivity ratio [4] of the same compound?
**A.** 1

**Q.** With `Cc1c(Cc2ccc(Br)cc2)c(=O)oc2cc(OCC(O)CN3CCC(C(N)=O)CC3)ccc12` (configuration not stated) as the compound, how does the IC50 [1] read?
**A.** 0.9 µM

**Q.** What about the CC50 [2] of the same compound?
**A.** > 100 µM

**Q.** What about the selectivity ratio [3] of the same compound?
**A.** > 111

**Q.** And the selectivity ratio [4]?
**A.** 85.7

**Q.** What does the source list for `Cc1c(Cc2ccccc2)c(=O)oc2cc(OCC(O)CNCCc3ccccn3)ccc12` (configuration not stated)?
**A.** IC50 [1]: 3.6 µM; CC50 [2]: 54.9 µM; selectivity ratio [3]: 15.6; selectivity ratio [4]: 9.3

**Q.** Which IC50 [1] does the source give for `C#CCNCC(O)COc1ccc2c(C)c(Cc3ccccc3)c(=O)oc2c1` (configuration not stated) here?
**A.** 5.9 µM

**Q.** What about the CC50 [2] of the same compound?
**A.** 95.5 µM

**Q.** And the selectivity ratio [3]?
**A.** 16.1

**Q.** And the selectivity ratio [4]?
**A.** 17.2

**Q.** Which results are given for `Cc1c(Cc2ccccc2)c(=O)oc2cc(OCC(O)CNCCCCCCO)ccc12` (configuration not stated)?
**A.** IC50 [1]: 1 µM; CC50 [2]: 40.3 µM; selectivity ratio [4]: 16.6

**Q.** What does the source list for `Cc1c(Cc2ccccc2)c(=O)oc2cc(OCC(CN3CCC(C(N)=O)CC3)Oc3ccc(F)cc3)ccc12` (configuration not stated)?
**A.** IC50 [1]: 10.4 µM; CC50 [2]: 66.4 µM; selectivity ratio [3]: 6.4; selectivity ratio [4]: 5.5

**Q.** Which results are given for `Cc1ccc2nc(NCC(O)COc3ccc4c(C)c(Cc5ccccc5)c(=O)oc4c3)sc2c1` (configuration not stated)?
**A.** IC50 [1]: 10.2 µM; CC50 [2]: > 100 µM; selectivity ratio [3]: > 9.8; selectivity ratio [4]: 11.3

**Q.** Which IC50 [1] does the source give for `Cc1c(Cc2ccc(C(C)(C)C)cc2)c(=O)oc2cc(OCC(O)CN3CCC(C(N)=O)CC3)ccc12` (configuration not stated) here?
**A.** 11.7 µM

**Q.** What about the CC50 [2] of the same compound?
**A.** 14.7 µM

**Q.** What about the selectivity ratio [3] of the same compound?
**A.** 1.3

**Q.** And the selectivity ratio [4]?
**A.** 2.5

**Q.** What does the source list for `COC(=O)c1ccc(Cc2c(C)c3ccc(OCC(O)CN4CCC(C(N)=O)CC4)cc3oc2=O)cc1` (configuration not stated)?
**A.** IC50 [1]: 7.5 µM; CC50 [2]: > 100 µM; selectivity ratio [3]: > 13.3; selectivity ratio [4]: 11

**Q.** For `COc1ccc(Cc2c(C)c3ccc(OCC(O)CN4CCC(C(N)=O)CC4)cc3oc2=O)c(Br)c1` (configuration not stated), which IC50 [1] is on record?
**A.** 2.5 µM

**Q.** And the CC50 [2]?
**A.** 44.4 µM

**Q.** And the selectivity ratio [3]?
**A.** 18

**Q.** And the selectivity ratio [4]?
**A.** 8.6

**Q.** For `Cc1c(Cc2ccccc2)c(=O)oc2cc(OCC(O)CNc3nccs3)ccc12` (configuration not stated), which IC50 [1] is on record?
**A.** 2.1 µM

**Q.** And the CC50 [2]?
**A.** 93 µM

**Q.** And the selectivity ratio [3]?
**A.** 44.3

**Q.** What about the selectivity ratio [4] of the same compound?
**A.** 33.2

**Q.** Which IC50 [1] does the source give for `Cc1c(Cc2ccc(-c3ccc(C=O)c(F)c3)cc2)c(=O)oc2cc(OCC(O)CN3CCC(C(N)=O)CC3)ccc12` (configuration not stated) here?
**A.** 10.9 µM

**Q.** What about the CC50 [2] of the same compound?
**A.** 62.4 µM

**Q.** And the selectivity ratio [3]?
**A.** 5.7

**Q.** And the selectivity ratio [4]?
**A.** 11.9

**Q.** Which results are given for `Cc1c(Cc2ccccc2)c(=O)oc2cc(OCC(O)CNn3ccnn3)ccc12` (configuration not stated)?
**A.** IC50 [1]: > 100 µM; CC50 [2]: > 100 µM; selectivity ratio [4]: 1
